The source made the active and inactive calls. The rule behind the calls is not given here.
Assays:
Mus musculus [1] = experiment: Hepatoprotective activity against CCL4-induced liver damage in C57BL/6J mouse assessed as reduction in serum ALT levels at 20 ug/kg, po administered 5 times a week via gavage measured at 72 hrs post final CCl4 injection; format: functional, organism-based
Method in brief: (§1)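 Same CCl4 mouse model (n=5; 0.5 mL/kg IP, 3×/week for 4 weeks; 20 µg/kg gavage 5×/week from day 20; sacrifice 72 h after last CCl4). Serum obtained by centrifugation at 3000 rpm for 15 min at 4°C. ALT, AST, TBA and calcium measured with commercial kits. Mean ± SD.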

Mus musculus [2] = experiment: Antifibrotic activity in C57BL/6J mouse model of CCl4-induced liver fibrosis assessed as reduction in hydroxyproline levels in liver at 20 ug/kg, po administered 5 times a week via gavage measured at 72 hrs post final CCl4 injection; format: functional, organism-based
Method in brief: (§2)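 Same CCl4 mouse model (n=5; 0.5 mL/kg IP in corn oil, 3×/week for 4 weeks; 20 µg/kg oral gavage 5×/week from day 20; sacrifice 72 h after last CCl4). Livers fixed in 4% paraformaldehyde for 24 h, paraffin-embedded, and cut into 5 µm sections. Sections stained with H&E (×100) or Masson's trichrome (×200). Hydroxyproline measured by kit.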

Mus musculus [3] = experiment: Hepatoprotective activity against CCL4-induced liver damage in C57BL/6J mouse assessed as reduction in serum TBA levels at 20 ug/kg, po administered 5 times a week via gavage measured at 72 hrs post final CCl4 injection; format: functional, organism-based; method in brief: as §1
[4] = target: T1, Vitamin D3 receptor (Homo sapiens) (UniProt P11473); experiment: Agonist activity at VDR in human LX2 cells assessed as inhibition of TGFbeta1-induced collagen-1 synthesis at 100 nM after 24 hrs by ELISA relative to 1,25(OH)2D3
T1 sequence (whole entry): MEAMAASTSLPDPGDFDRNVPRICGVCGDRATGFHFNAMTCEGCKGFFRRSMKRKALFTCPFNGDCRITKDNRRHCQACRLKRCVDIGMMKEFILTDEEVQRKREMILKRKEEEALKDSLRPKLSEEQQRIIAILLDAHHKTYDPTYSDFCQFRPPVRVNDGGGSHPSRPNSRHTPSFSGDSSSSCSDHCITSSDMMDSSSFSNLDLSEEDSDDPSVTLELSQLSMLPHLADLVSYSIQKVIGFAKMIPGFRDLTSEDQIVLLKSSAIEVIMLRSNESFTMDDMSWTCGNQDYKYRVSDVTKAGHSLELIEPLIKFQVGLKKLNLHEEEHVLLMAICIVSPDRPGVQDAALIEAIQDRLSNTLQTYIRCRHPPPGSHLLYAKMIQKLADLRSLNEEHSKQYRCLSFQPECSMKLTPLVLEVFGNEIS

Mus musculus [5] = experiment: Hepatoprotective activity against CCL4-induced liver damage in C57BL/6J mouse assessed as reduction in serum AST levels at 20 ug/kg, po administered 5 times a week via gavage measured at 72 hrs post final CCl4 injection; format: functional, organism-based; method in brief: as §1
[6] = target: T1, Vitamin D3 receptor (Homo sapiens); experiment: Binding affinity to VDR ligand binding domain (unknown origin) at 100 nM by fluorescence polarization assay relative to 1,25(OH)2D3
[7] = Half life in Sprague-Dawley rat at 20 mg/kg, po by HPLC analysis; format: ADME, organism-based; details: in vivo
[8] = Oral bioavailability in Sprague-Dawley rat at 20 mg/kg by HPLC analysis; format: ADME, organism-based; details: in vivo
[9] = target: T1, Vitamin D3 receptor (Homo sapiens); experiment: Transactivation of VDR in human LX2 cells assessed as inhibition of TGFbeta1-induced ACTA2 mRNA expression at 100 nM after 24 hrs by Q-PCR analysis; format: cell-based
Method in brief: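 LX-2 cells cultured with 100 nM compound for 24 h. ACTA2 mRNA measured by SYBR Green Q-PCR, normalized to U36B4 (human internal control).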

[10] = target: T1, Vitamin D3 receptor (Homo sapiens); experiment: Transactivation of VDR (unknown origin) expressed in HEK293 cells co-transfected with human RXRalpha after 24 hrs by dual luciferase reporter gene assay; format: cell-based
Method in brief: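 HEK293 cells at 85-90% confluence transfected per well with 140 ng TK-SPP×3-Luc reporter, 20 ng pCMX-Renilla, 30 ng pENTER-CMV-hRXRα and 100 ng pCMX-VDR. Compounds added 8 h after transfection. Dual-luciferase assay run 24 h later, firefly normalized to Renilla, three experiments.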

[11] = target: T1, Vitamin D3 receptor (Homo sapiens); experiment: Transactivation of VDR in human LX2 cells assessed as inhibition of TGFbeta1-induced collagen 1 protein levels at 100 nM after 24 hrs by Western blot analysis; format: cell-based
Method in brief: (§3)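 LX-2 cells cultured 24 h with 100 nM compound in TGFβ1-treated cells. Proteins separated on 10% SDS-PAGE, transferred to PVDF, and α-SMA or collagen I bands detected by infrared scanning.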

[12] = target: T1, Vitamin D3 receptor (Homo sapiens); experiment: Transactivation of VDR in human LX2 cells assessed as inhibition of TGFbeta1-induced alpha-SMA protein levels at 100 nM after 24 hrs by Western blot analysis; format: cell-based; method in brief: as §3
Mus musculus [13] = experiment: Induction of serum calcium levels in CCL4-induced C57BL/6J mouse liver damage model at 20 ug/kg, po administered 5 times a week via gavage measured at 72 hrs post final CCl4 injection; format: organism-based; details: in vivo, 0.02 mg/kg; method in brief: as §1
Mus musculus [14] = experiment: Antifibrotic activity in C57BL/6J mouse model of CCl4-induced liver fibrosis assessed as increase in CYP24A1 expression in liver at 20 ug/kg, po administered 5 times a week via gavage measured at 72 hrs post final CCl4 injection by Q-PCR analysis; format: functional, organism-based
Mus musculus [15] = experiment: Antifibrotic activity in C57BL/6J mouse model of CCl4-induced liver fibrosis assessed as reduction in collagen accumulation in liver at 20 ug/kg, po administered 5 times a week via gavage measured at 72 hrs post final CCl4 injection by hematoxylin-eosin staining based assay; format: functional, organism-based; method in brief: as §2
Mus musculus [16] = experiment: Effect on Trpv6 mRNA expression in CCL4-induced C57BL/6J mouse liver damage model at 20 ug/kg, po via gavage measured on day 3 and 7 by Q-PCR analysis; format: ADME, organism-based; details: in vivo, 0.02 mg/kg
Homo sapiens [17] = species: Homo sapiens; experiment: Inhibition of TGFbeta1-mediated collagen-1 activation in human LX2 cells at 100 nM after 24 hrs in presence of VDR siRNA by Western blot analysis; format: functional, cell-based
Method in brief: (§4)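 LX-2 cells transfected with VDR-directed or scrambled siRNA (50 nM, Lipofectamine 2000), cultured 24 h, then treated 24 h with 100 nM compound, TGFβ1 (1 ng/mL), or both. VDR, α-SMA and collagen I measured by western blot (10% SDS-PAGE, PVDF).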

Mus musculus [18] = experiment: Antifibrotic activity in C57BL/6J mouse model of CCl4-induced liver fibrosis assessed as reduction in COL1A1 mRNA expression in liver at 20 ug/kg, po administered 5 times a week via gavage measured at 72 hrs post final CCl4 injection by Q-PCR analysis; format: functional, organism-based
Mus musculus [19] = experiment: Antifibrotic activity in C57BL6/J mouse model of CCl4-induced liver fibrosis assessed as reduction in collagen accumulation in liver at 20 ug/kg, po administered 5 times a week via gavage measured at 72 hrs post final CCl4 injection by Masson's trichrome-staining based assay; format: functional, organism-based; details: C57BL/6J; method in brief: as §2
Homo sapiens [20] = species: Homo sapiens; experiment: Inhibition of TGFbeta1-mediated alphaSMA expression in human LX2 cells at 100 nM after 24 hrs in presence of VDR siRNA by Western blot analysis; format: functional, cell-based; method in brief: as §4
[21] = target: T1, Vitamin D3 receptor (Homo sapiens); experiment: Agonist activity at VDR in human LX2 cells assessed as upregulation of TGFbeta1-induced CYP24A1 mRNA expression after 24 hrs by Q-PCR method; format: cell-based
Mus musculus [22] = experiment: Antifibrotic activity in C57BL/6J mouse model of CCl4-induced liver fibrosis assessed as decrease in alpha-SMA expression in liver at 20 ug/kg, po administered 5 times a week via gavage measured at 72 hrs post final CCl4 injection by IHC-staining based assay; format: functional, organism-based
Mus musculus [23] = experiment: Antifibrotic activity in C57BL/6J mouse model of CCl4-induced liver fibrosis assessed as decrease in alpha-SMA expression in liver at 20 ug/kg, po administered 5 times a week via gavage measured at 72 hrs post final CCl4 injection by Q-PCR analysis; format: functional, organism-based

## C=C1/C(=C\C=C2/CCC[C@]3(C)[C@@H]([C@H](C)/C=C/[C@@H](O)C4CC4)CC[C@@H]23)C[C@@H](O)C[C@@H]1O
Mus musculus [1]
  Activity: Active
Mus musculus [2]
  Activity: Active
Mus musculus [3]
  Activity: Active
[4]
  collagen-1 synthesis inhibition relative to 1,25(OH)2D3 (%): 95%
Mus musculus [5]
  Activity: Active
[6]
  Activity: 93%

## CCn1cc(C(CC)(CC)c2ccc(OC(=O)CCC(=O)O)c(C)c2)cc1C(=O)NCC(C)(C)O
[4]
  collagen-1 synthesis inhibition relative to 1,25(OH)2D3 (%): 80%
[6]
  Activity: 30%

## C=C1/C(=C\C=C2/CCC[C@]3(C)[C@@H]([C@H](C)CCCC(C)(C)O)CC[C@@H]23)C[C@@H](O)C[C@@H]1O [CALCITRIOL]
Mus musculus [1]
  Activity: Active
Mus musculus [2]
  Activity: Active
Mus musculus [3]
  Activity: Active
[7]
  half-life: 7.55 h
Mus musculus [5]
  Activity: Active
[8]
  bioavailability: 30.8%

## CCn1c(C(=O)NCC(F)(F)F)ccc1C(CC)(CC)c1ccc(OCC(O)CO)c(C)c1 (stereo unspecified)
[4]
  collagen-1 synthesis inhibition relative to 1,25(OH)2D3 (%): 135%
[6]
  Activity: 37%

## CCn1cc(C(CC)(CC)c2ccc(OCCCCC(=O)O)c(C)c2)cc1C(=O)NCC(C)(C)O
[4]
  collagen-1 synthesis inhibition relative to 1,25(OH)2D3 (%): 90%
[6]
  Activity: 30%

## CCn1c(C(=O)NCC(C)(C)O)ccc1C(CC)(CC)c1ccc(OCC(O)CO)c(C)c1 (stereo unspecified)
[4]
  collagen-1 synthesis inhibition relative to 1,25(OH)2D3 (%): 150%
[9]
  inhibition: inactive
[10]
  Activity: Dose-dependent effect
[6]
  Activity: 43%

## CCn1cc(C(CC)(CC)c2ccc(OC(=O)[C@H](C)N)c(C)c2)cc1C(=O)NCC(C)(C)O
[4]
  collagen-1 synthesis inhibition relative to 1,25(OH)2D3 (%): 73%
[6]
  Activity: 20%

## CCCCCNC(=O)c1cc(C(CC)(CC)c2ccc(OCC(O)CO)c(C)c2)cn1CC (stereo unspecified)
[4]
  collagen-1 synthesis inhibition relative to 1,25(OH)2D3 (%): 51%
[6]
  Activity: 16%

## CCn1cc(C(CC)(CC)c2ccc(OCC(O)CO)c(C)c2)cc1C(=O)NCC(C)(C)C (stereo unspecified)
[4]
  collagen-1 synthesis inhibition relative to 1,25(OH)2D3 (%): 119%
[6]
  Activity: 31%

## CCCCCNC(=O)c1ccc(C(CC)(CC)c2ccc(OCC(O)CO)c(C)c2)n1CC (stereo unspecified)
[4]
  collagen-1 synthesis inhibition relative to 1,25(OH)2D3 (%): 70%
[6]
  Activity: 21%

## CCn1cc(C(CC)(CC)c2ccc(OCC(O)CO)c(C)c2)cc1C(=O)NCC(F)(F)F (stereo unspecified)
[4]
  collagen-1 synthesis inhibition relative to 1,25(OH)2D3 (%): 133%
[11]
  inhibition: Active
[10]
  Activity: Dose-dependent effect
[6]
  Activity: 39%
[12]
  inhibition: Active

## CCn1c(C(=O)NCC2CC2)ccc1C(CC)(CC)c1ccc(OCC(O)CO)c(C)c1 (stereo unspecified)
[4]
  collagen-1 synthesis inhibition relative to 1,25(OH)2D3 (%): 71%
[6]
  Activity: 27%

## CCn1cc(C(CC)(CC)c2ccc(OCCCC(=O)O)c(C)c2)cc1C(=O)NCC(C)(C)O
[4]
  collagen-1 synthesis inhibition relative to 1,25(OH)2D3 (%): 112%
[6]
  Activity: 32%

## CCn1c(C(=O)NCC(C)(C)C)ccc1C(CC)(CC)c1ccc(OCC(O)CO)c(C)c1 (stereo unspecified)
[9]
  inhibition: inactive
[10]
  Activity: Dose-dependent effect
[6]
  Activity: 45%

## CCn1cc(C(CC)(CC)c2ccc(OCC(O)CO)c(C)c2)cc1C(=O)NCC(C)(C)O (stereo unspecified)
Mus musculus [1]
  Activity: Active
Mus musculus [2]
  Activity: Active
Mus musculus [3]
  Activity: Active
Mus musculus [13]
  Activity: Non-Toxic
[11]
  inhibition: Active
Mus musculus [14]
  Activity: Active
Mus musculus [15]
  Activity: Active
[9]
  inhibition: Active
[10]
  Activity: Dose-dependent effect
Mus musculus [16]
  Activity: Non-Toxic
Homo sapiens [17]
  inhibition: inactive
Mus musculus [18]
  Activity: Active
Mus musculus [19]
  Activity: Active
[7]
  half-life: 6.57 h
Homo sapiens [20]
  inhibition: inactive
[21]
  Activity: Active
Mus musculus [5]
  Activity: Active
Mus musculus [22]
  Activity: Active
[6]
  Activity: 62%
[8]
  bioavailability: 29.3%
[12]
  inhibition: Active
Mus musculus [23]
  Activity: Active

## CCn1cc(C(CC)(CC)c2ccc(OC(=O)CCN)c(C)c2)cc1C(=O)NCC(C)(C)O
[4]
  collagen-1 synthesis inhibition relative to 1,25(OH)2D3 (%): 66%
[6]
  Activity: 22%
